Converted amounts (≈) assume the structure as drawn.
How the values were obtained:
[1] = tested on: ECV-304; assay: Cytotoxic activity against ECV304 (human endothelial) cell line.; type: functional, cell-based
How it was run: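 1.5 × 10⁴ cells exposed 72 h to compounds in DMSO (final DMSO <0.1%) at 0.5–4 µg/mL, in triplicate wells. Viability read by MTT. Experiment repeated three times; mean IC50 (half-maximal cytotoxicity) reported.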

[2] = Ratio of IC50 against DU145 prostate tumor cell line to IC50 of human endothelial ECV304 cell line; type: functional, ECV-304
How it was run: (§1)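 Endothelial selectivity ratio = IC50 on the tumor line / IC50 on ECV304. […] Wells in triplicate, experiments in triplicate, mean IC50 used. Ratio <10 rated low, 10–20 moderate, >20 high.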

[3] = Ratio of IC50 against HT-29 colon tumor cell line to IC50 of human endothelial ECV304 cell line; type: functional; how it was run: as §1
[4] = Ratio of IC50 against L132 Lung tumor cell line to IC50 of human endothelial ECV304 cell line; type: functional; how it was run: as §1
[5] = tested on: ECV-304; assay: Ratio of IC50 against PA-1 ovary tumor cell line to IC50 of human endothelial ECV304 cell line; type: functional, Female gonad; how it was run: as §1
[6] = tested on: ECV-304; assay: Inhibition of tube-like structure formation in ECV304 (human endothelial) cell line.; type: functional

SMILES | IC50 [1] [µg/mL] | ECS ratio [2] | ECS ratio [3] | ECS ratio [4] | ECS ratio [5] | Inhibition [6] [%]
CC(C)[C@@H]1CC[C@]2(C(=O)O)CC[C@]3(C)C(CCC4[C@@]5(C)CC[C@H](OC(=O)c6ccccc6C(F)(F)F)C(C)(C)C5CC[C@]43C)C12 (stereo not given in full) | 2.6 (≈ 4.12 µM) | >1.5 | 3.84 | 1.5 | >1.53 | –
C=CC(=O)OC(=O)[C@]12CC[C@@H](C(=C)C)C1C1CCC3[C@@]4(C)CC[C@H](O)C(C)(C)C4CC[C@@]3(C)[C@]1(C)CC2 (stereo not given in full) | 4 (≈ 7.83 µM) | >2.5 | 2.5 | 0.43 | >1 | –
CC(C)[C@@H]1CC[C@]2(C(=O)O)CC[C@]3(C)C(CCC4[C@@]5(C)CCC(=O)C(C)(C)C5CC[C@]43C)C12 (stereo not given in full) | < 4 | – | – | – | – | –
CC(C)[C@@H]1CC[C@]2(C(=O)O)CC[C@]3(C)C(CCC4[C@@]5(C)CC/C(=N\Nc6ccccc6)C(C)(C)C5CC[C@]43C)C12 (stereo not given in full) | < 4 | – | – | – | – | –
CC(C)[C@@H]1CC[C@]2(C(=O)O)CC[C@]3(C)C(CCC4[C@@]5(C)CCC(N)C(C)(C)C5CC[C@]43C)C12 (stereo not given in full) | < 4 | – | – | – | – | –
C=C(C)[C@@H]1CC[C@]2(C(=O)O)CC[C@]3(C)C(CCC4[C@@]5(C)CC[C@H](OC(=O)Cc6cc(OC)ccc6OC)C(C)(C)C5CC[C@]43C)C12 (stereo not given in full) | 1.8 (≈ 2.84 µM) | 0.55 | >5.6 | 2.5 | – | –
CC(C)[C@@H]1CC[C@]2(C(=O)O)CC[C@]3(C)C(CCC4[C@@]5(C)CCC(NNc6ccccc6)C(C)(C)C5CC[C@]43C)C12 (stereo not given in full) | 0.5 (≈ 0.911 µM) | 19.8 | 3.5 | 1.6 | 7 | –
CC(C)[C@@H]1CC[C@]2(C(=O)O)CC[C@]3(C)C(CCC4[C@@]5(C)CC/C(=N\O)C(C)(C)C5CC[C@]43C)C12 (stereo not given in full) | < 4 | – | – | – | – | –
CC(C)[C@@H]1CC[C@]2(C(=O)O)CC[C@]3(C)C(CCC4[C@@]5(C)CC[C@H](OC(=O)c6cc(F)cc(F)c6)C(C)(C)C5CC[C@]43C)C12 (stereo not given in full) | 0.7 (≈ 1.17 µM) | 4.5 | >14.3 | 1.7 | – | –
COc1ccc(NNC2CC[C@@]3(C)C(CC[C@]4(C)C3CCC3C5[C@H](C(C)C)CC[C@]5(C(=O)O)CC[C@]34C)C2(C)C)cc1 (stereo not given in full) | 0.4 (≈ 0.691 µM) | 21.1 | 0.87 | – | – | –
C=C(C)[C@@H]1CC[C@]2(C(=O)O)CC[C@]3(C)C(CCC4[C@@]5(C)CC[C@H](OC(=O)c6ccc(CCCCC)cc6)C(C)(C)C5CC[C@]43C)C12 (stereo not given in full) | 1.9 (≈ 3.01 µM) | 1.05 | 1.84 | 3.1 | >2.1 | –
C=C(C)[C@@H]1CC[C@]2(C(=O)O)CC[C@]3(C)C(CCC4[C@@]5(C)CC[C@H](OC(=O)c6cccc(C(F)(F)F)c6)C(C)(C)C5CC[C@]43C)C12 (stereo not given in full) | 0.9 (≈ 1.43 µM) | >11.1 | >11.1 | 3 | >4.4 | –
C=C(C)[C@@H]1CC[C@]2(C(=O)O)CC[C@]3(C)C(CCC4[C@@]5(C)CC[C@H](OC(=O)c6ccc(CCCCCCC)cc6)C(C)(C)C5CC[C@]43C)C12 (stereo not given in full) | 1.7 (≈ 2.58 µM) | >5.8 | >5.89 | 4.1 | >2.3 | –
COc1ccc(N/N=C2\CC[C@@]3(C)C(CC[C@]4(C)C3CCC3C5[C@H](C(C)C)CC[C@]5(C(=O)O)CC[C@]34C)C2(C)C)cc1 (stereo not given in full) | < 4 | – | – | – | – | –
CC(C)[C@@H]1CC[C@]2(C(=O)O)CC[C@]3(C)C(CCC4[C@@]5(C)CC[C@H](OC(=O)c6ccc(F)cc6F)C(C)(C)C5CC[C@]43C)C12 (stereo not given in full) | 0.7 (≈ 1.17 µM) | 3.5 | 2.4 | 1.5 | 2.3 | 20
CC(C)[C@@H]1CC[C@]2(C(=O)O)CC[C@]3(C)C(CCC4[C@@]5(C)CCC(/N=C/c6ccc(F)cc6F)C(C)(C)C5CC[C@]43C)C12 (stereo not given in full) | 2.4 (≈ 4.12 µM) | 1.04 | 2.04 | 1.4 | 0.54 | 48
CC(C)[C@@H]1CC[C@]2(C(=O)O)CC[C@]3(C)C(CCC4[C@@]5(C)CCC(/N=C/c6ccc(F)c(F)c6)C(C)(C)C5CC[C@]43C)C12 (stereo not given in full) | 0.35 (≈ 0.602 µM) | 6.2 | 11.4 | 7.1 | 3.7 | 32
C=C(C)[C@@H]1CC[C@]2(C(=O)O)CC[C@]3(C)C(CCC4[C@@]5(C)CC/C(=N\Nc6ccccc6)C(C)(C)C5CC[C@]43C)C12 (stereo not given in full) | 2.4 (≈ 4.41 µM) | 2.7 | 4.2 | 1.9 | 2.08 | –
C=CC(=O)OC(=O)[C@]12CC[C@@H](C(C)C)C1C1CCC3[C@@]4(C)CC[C@H](O)C(C)(C)C4CC[C@@]3(C)[C@]1(C)CC2 (stereo not given in full) | 2 (≈ 3.9 µM) | >2 | 5 | 2 | 0.75 | –
C=C(C)[C@@H]1CC[C@]2(C(=O)O)CC[C@]3(C)[C@H](CC[C@@H]4[C@@]5(C)CC[C@H](O)C(C)(C)[C@@H]5CC[C@]43C)[C@@H]12 [BETULINIC ACID] | 1.2 (≈ 2.63 µM) | 2.2 | – | 1 | 3.2 | –
C=C(C)[C@@H]1CC[C@]2(C(=O)O)CC[C@]3(C)[C@H](CC[C@@H]4[C@@]5(C)CCC(=O)C(C)(C)[C@@H]5CC[C@]43C)[C@@H]12 [BETUNOLIC ACID] | < 4 | – | – | – | – | –
CC(C)[C@@H]1CC[C@]2(C(=O)O)CC[C@]3(C)C(CCC4[C@@]5(C)CC[C@H](O)C(C)(C)C5CC[C@]43C)C12 (stereo not given in full) [DIHYDROBETULINIC ACID] | < 4 | – | – | – | – | –
